# A selection: hits, their analogues and other compounds. The true share with any hit is near 3.5%.
# pPAFAH FP inh – inhibitors of human plasma PAF acetylhydrolase (pPAFAH); Q13093; recombinant pPAFAH, FP-rhodamine probe fluorescence polarization; inhibition, % at 3.39 µM; 330,000 tested, 1.5% active; AID 463082;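 active means inhibition above the mean inhibition across the screen plus 3 SD, cut at about 25% in these data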;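 further: inhibitors block binding of the rhodamine activity-based probe so polarization drops; 0% = enzyme with DMSO and 100% = wells lacking pPAFAH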
# Apaf-1 inh – blocks human Apaf-1 apoptosome activity. AID 489030. reconstituted apoptosome caspase-3 activity, DEVD-Rh110 fluorescence. O14727. 330,000 tested, 0.71% active. inhibition, % at 20 µM; active means inhibition of at least 40% at 20 µM;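 further: plate controls were DMSO wells for no effect and DEVD-CHO caspase inhibitor wells for full effect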
#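 Material: cell-free apoptosome with Apaf-1, procaspase-3 and caspase-9; Buffer or medium: Hepes pH 7.5 with detergent and BSA; Reagent: cytochrome c trigger plus (Z-DEVD)2-Rh110 caspase-3 substrate; Times: compound with Apaf-1, dATP, procaspase-3 30 min, then 50 min reaction, room temperature; Technique: Rh110 fluorescence intensity.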
# PAFAH1B3 FP inh – PAFAH1B3 (human) inhibition | inhibition, % at 3.39 µM | Q15102 | AID 492972 | recombinant PAFAH1B3, FP-rhodamine probe, fluorescence polarization | 340,000 tested, 0.28% active;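 active means inhibition above the screen-wide average of all tested compounds plus 3 SD, cut at about 25% in these data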;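 further: 0% = enzyme with DMSO only and 100% = wells lacking PAFAH1B3 protein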
# Target sequence (Q15102 whole entry, looked up): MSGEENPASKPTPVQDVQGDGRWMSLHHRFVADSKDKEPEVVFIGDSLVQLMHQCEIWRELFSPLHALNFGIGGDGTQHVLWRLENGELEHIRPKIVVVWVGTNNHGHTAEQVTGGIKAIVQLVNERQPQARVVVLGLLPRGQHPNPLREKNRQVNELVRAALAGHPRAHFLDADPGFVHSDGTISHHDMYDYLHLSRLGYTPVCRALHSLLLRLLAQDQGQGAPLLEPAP
# PAFAH2 inh – inhibitors of human PAFAH2; inhibition, % at 3.39 µM; recombinant PAFAH2, FP-rhodamine activity probe, fluorescence polarization; Q99487; 340,000 tested, 0.99% active;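 active means inhibition above the mean over all tested compounds plus 3 SD, cut at about 30% in these data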;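 further: inhibitors block probe labeling of enzyme so polarization drops; 0% = enzyme with DMSO and 100% = wells lacking PAFAH2 protein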
# PREPL inhibitor – inhibitors of human prolyl oligopeptidase-like enzyme PREPL | recombinant PREPL, fluorescence polarization activity-based probe | Q4J6C6 | inhibition, % at 5.96 µM | 320,000 tested, 0.68% active; in the data active means inhibition above about 43%;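 further: 0% = enzyme with DMSO and 100% = wells lacking enzyme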
# PAFAH1B2 inh – blocks human PAF acetylhydrolase 1b catalytic subunit 2. P68402. recombinant PAFAH1B2, FP-rhodamine activity probe, fluorescence polarization. inhibition, % at 3.39 µM. 340,000 tested, 1.2% active;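 active means inhibition above the mean of all tested compounds plus 3 SD, cut at about 24% in these data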;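 further: 0% = enzyme with DMSO and 100% = wells lacking PAFAH1B2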
# Target sequence (P68402 whole entry, looked up): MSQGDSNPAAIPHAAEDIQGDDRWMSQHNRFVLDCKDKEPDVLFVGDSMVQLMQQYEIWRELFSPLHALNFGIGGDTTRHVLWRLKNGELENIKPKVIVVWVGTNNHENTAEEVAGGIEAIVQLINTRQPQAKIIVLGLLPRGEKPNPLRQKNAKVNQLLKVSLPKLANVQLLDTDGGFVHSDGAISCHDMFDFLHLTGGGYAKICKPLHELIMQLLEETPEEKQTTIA
# PAFAH2 confirm – PAFAH2 (human) inhibition, confirmed; shares compounds with PAFAH2 inh; recombinant PAFAH2, FP-rhodamine activity probe, fluorescence polarization; inhibition, % at 3.39 µM; 2,300 tested, 65% active; AID 493030;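 active means mean inhibition over three repeats above a set limit taken from the earlier primary screen, cut at about 30% in these data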;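 further: inhibitor blocks binding of rhodamine activity probe so polarization falls; 0% = enzyme with DMSO and 100% = wells lacking PAFAH2 protein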
# Starred values were filed as active, the others as inactive; / = no result shown.
SMILES,pPAFAH FP inh,Apaf-1 inh,PAFAH1B3 FP inh,PAFAH2 inh,PREPL inhibitor,PAFAH1B2 inh,PAFAH2 confirm
O=C(NNS(=O)(=O)c1ccccc1)C1CCCCC1,4,-2,1,-1,-5,3,/
O=C(Oc1cc(=O)oc2c1c(=O)n1c3c(cccc23)CC1)c1ccc(F)cc1,4,-6,/,/,-4,/,/
O=c1c(O[C@H]2O[C@@H](CO)[C@H](O)[C@@H](O)[C@@H]2O)c(-c2ccc(O)cc2)oc2cc(O)cc(O)c12,-3,1,2,2,15,3,/
Cc1ccc(NC(=O)COC(=O)c2cccnc2Cl)cc1S(=O)(=O)N1CCOCC1,4,-12,-6,44*,5,1,38*
Cc1cccc(S(=O)(=O)N2CCN(Cc3ccc4c(c3)OCO4)CC2)c1,5,3,7,-11,16,5,/
CC(=O)c1cccc(NC(=O)Cn2cnc(S(=O)(=O)N3CCOCC3)c2)c1,5,1,3,4,5,3,/
O=C(COC(=O)/C=C/c1ccc(OC(F)F)cc1)Nc1cccc(S(=O)(=O)N2CCOCC2)c1,2,-2,9,53*,8,-2,40*
Cc1ccc(OC(C)C(=O)Nc2ncc(Cl)cc2Cl)c([N+](=O)[O-])n1 (centres undefined),2,10,10,0,18,4,/
CCCCC(=O)NC(c1ccc(Cl)cc1Cl)c1ccc2cccnc2c1O (centres undefined),/,1,6,2,/,-2,/
O=C(CS(=O)(=O)Cc1ccccc1)Nc1ccccn1,20,6,7,36*,2,-2,28
COc1ccc([N+](=O)[O-])cc1NC(=O)COC(=O)C1CC1,0,-9,9,49*,1,3,-1
O=C(CN1C(=O)NC(CCc2ccccc2)C1=O)Nc1cccc(Br)c1 (centres undefined),0,7,5,-6,3,11,/
O=C(COC(=O)C1C2CC3OC(=O)C1C3C2)Nc1ccc(Cl)cc1 (centres undefined),8,14,2,84*,0,0,74*
O=C1c2ccccc2C(=O)c2[nH]cnc21,/,/,5,3,/,2,/
Cc1cc(/C=C2\SC(N)=NC2=O)c(C)n1-c1ccccc1,7,9,-4,49*,12,0,33*
CC1(C)Cc2c(sc(NC(=O)C(=O)NCCCN3CCOCC3)c2C#N)CO1,2,3,1,1,4,5,/
O=C(CCN1CCCCO1)N1CCCC(N2CCN(c3ccc(F)cc3)CC2)C1 (centres undefined),-1,-9,-7,-4,20,0,/
CC1(C)CCCN(C(=O)c2coc(=O)c(Br)c2)C1,/,/,11,48*,/,7,21
CC(=O)c1ccc(NC(=O)c2cccc(N3C(=O)c4ccccc4C3=O)c2)cc1,5,10,-8,-9,2,-10,/
O=C(COc1ccc(Cl)cc1)OCC(=O)N1CCCC1,16,-1,10,37*,16,5,21
O=C(COC(=O)c1ccco1)Nc1cccc(Br)c1,4,8,6,91*,5,-3,68*
O=C(COC(=O)c1ccc2c(c1)OCCO2)NCCc1ccccc1,12,-1,7,46*,0,4,41*
O=C(COC(=O)c1ccc(O)cc1)NCC1COc2ccccc2O1 (centres undefined),3,-6,4,32*,-9,-3,27
CCNc1nnc(SCC(=O)c2c(N)n(C3CC3)c(=O)[nH]c2=O)s1,-4,15,6,-2,16,-5,/
N#C/C(=C\c1ccc(O)c(O)c1)C(=O)N1CCc2ccccc21,3,-3,23,49*,17,10,33*
SMILES,pPAFAH FP inh,Apaf-1 inh,PAFAH1B3 FP inh,PAFAH2 inh,PREPL inhibitor,PAFAH1B2 inh,PAFAH2 confirm
COc1ccc(/C=C/C(=O)OCC(=O)Nc2ccc(Cl)c(S(=O)(=O)N(C)C)c2)cc1OC,15,-9,-3,84*,-3,-5,75*
O=C(NC1CCCC1)C1=COCCO1,-5,-7,7,2,6,0,/
Cc1ccc(S(=O)(=O)N2CCCCC2)cc1NC(=O)COC(=O)c1cccn1C,6,5,-1,39*,10,6,32*
COc1ccc(NC(=O)COC(=O)/C=C/c2cccs2)c(OC)c1,7,1,13,12,8,7,/
CC(=O)c1cccc(NC(=O)COC(=O)C2=COCCO2)c1,2,-12,2,44*,-3,1,38*
Cc1ccc(C(=O)NC2CCCc3ccccc32)o1 (centres undefined),4,4,4,0,2,2,/
O=C(COC(=O)CCS(=O)(=O)c1ccc(Cl)cc1)NC1CCCCC1,20,-5,11,1,16,9,/
COc1cc(C(=O)NCCC(=O)NCc2c(F)cc(F)cc2F)cc(OC)c1OC,6,-4,9,2,18,-2,/
CC1CC2CCCC(O)=C2C(=O)O1 (centres undefined),/,/,2,3,/,-2,/
CC(CCc1ccccc1)NC(=O)COC(=O)c1ccc(NC(N)=O)cc1 (centres undefined),0,4,4,67*,-23,6,64*
Cc1nc2nc3c(c(=O)n2[nH]1)CCC3,-3,6,0,2,10,1,/
Cc1ccc(C(=O)OCC(=O)Nc2ccccc2C(F)(F)F)cc1S(=O)(=O)N1CCOCC1,8,-3,1,63*,3,3,57*
CCc1ccc(NC(=O)NCCN2CCCCC2)cc1,-4,6,7,4,13,5,/
CCN(CC)S(=O)(=O)c1ccc(/C=C/C(=O)OCC(=O)Nc2cccnc2Cl)cc1,6,16,8,67*,15,0,55*
CC(C)C(=O)NC(=O)COC(=O)/C=C/c1cccs1,5,-19,7,53*,0,2,42*
CCC(C(=O)NCc1ccco1)n1nc(C)c2c(C)n(-c3ccccc3)nc2c1=O (centres undefined),3,-86,-1,10,0,0,/
CSc1ncccc1C(=O)OCC(=O)NC1CCCCC1,2,-9,-6,38*,0,-4,36*
O=C(NCCCN1CCCC1=O)c1ccc(OCc2ccccc2)cc1,-4,4,-2,4,6,12,/
O=C(CNC(=O)c1cc2c(n(-c3ccccc3)c1=O)CCCC2=O)c1ccccc1,6,4,-2,-5,8,0,/
Nc1cc(C(=O)OCC(=O)NCCC2=CCCCC2)ccc1Cl,16,10,-5,52*,11,3,38*
CSc1ncccc1C(=O)OCC(=O)NC12CC3CC(CC(C3)C1)C2,5,15,3,72*,2,13,72*

# Bioassay records as filed in PubChem.
